From PubChem BioAssay come the findings set out here.

A short description of experiment [1]: hit retest on RPL19A-GFP reporter strain – cell-based, S. cerevisiae, flow cytometry, cherry picks, mother/daughter gates, confirmation (AID 2270;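 active = GFP response below 50% of the DMSO control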). Conditions: 3 h, at 10 µM, stronger effect = lower value, 100 = same GFP as DMSO wells.
Experiment [2] in a line: yeast TOR pathway reporter LAP4-GFP change – cell-based, cherry picks, flow cytometry, mother/daughter gates, confirmation (AID 2271;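 active = GFP response above 150% of the DMSO control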;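 note: ratio of sample to DMSO plate mean so 100% equals DMSO level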). To be noted: S. cerevisiae LAP4-GFP strain, 3 h, at 10 µM, stronger effect = higher value, 100 means same as DMSO control. Summed up:
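System: Alexa 633-stained baker's yeast GFP-fusion strain / Medium: synthetic complete (SC) yeast growth medium / Doses: compound at 10 µM, single point / Times: 3 h treatment at 30 °C with rotation / Detection: HT flow cytometry, GFP fluorescence channel / Benchmarks: DMSO-only negative wells, rapamycin 400 ng/mL positive wells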

The nature of experiment [3]: TOR pathway reporter MEP2-GFP, retest of hits – S. cerevisiae, flow cytometry GFP, cherry picks, confirmation (AID 2272;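 active = GFP response above 150% of the DMSO control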;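 note: ratio of well signal to plate DMSO mean so 100% equals DMSO level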). Conditions: S. cerevisiae MEP2-GFP strain, 3 h, at 10 µM, stronger effect = higher value. On the technique in general: A flow cytometer gives signals particle by particle.
The nature of experiment [4]: yeast AGP1-GFP fluorescence change, single-dose – cell-based, flow cytometry, S. cerevisiae, cherry picks, confirmation (AID 2273).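 Note: median GFP channel fluorescence over the whole cell population gate.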 Conditions: S. cerevisiae AGP1-GFP strain, 3 h, at 10 µM.
A short description of experiment [5]: TOR pathway CIT2 reporter hit retest – S. cerevisiae, GFP fusion, cherry picks, mother/daughter gates, confirmation (AID 2274). Conditions: S. cerevisiae CIT2-GFP strain, flow cytometry, 3 h, at 10 µM, stronger effect = higher value.
Where [6] appears, read: measured here: daughter cell gate.
Setting [7] is: measured here: mother cell gate.
Where [8] appears, read: measured here: daughter cell gate response.
Setting [9] is: measured here: mother cell gate response.

The source made the active and inactive calls.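 Rule for the calls, unless noted: active = GFP response above 150% of the DMSO level; inconclusive = fewer than 70 events counted for a yeast strain; inactive = the rest.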

For the compound `Cc1c(C(=O)NCCSCc2cccc(C(F)(F)F)c2)cnn1-c1ccc(F)cc1`, the GFP response vs DMSO in experiment [1] was 102% (inactive); in experiment [1] (setting [6]), 103%; in experiment [1] (setting [7]), 103%; in experiment [3] it was 104% (inactive). Moreover, the GFP response relative to DMSO was 98.8% (inactive) in experiment [2], 96.5% in experiment [2] (setting [8]) and 98.5% in experiment [2] (setting [9]). Further, the GFP response, % of DMSO in experiment [4] was 99.1% (inactive); in experiment [5], 108% (inactive); in experiment [5] (setting [6]) it was 102%; in experiment [5] (setting [7]), 108%.

With `O=[N+]([O-])/C=C/c1cn(Cc2ccc(F)cc2)c2ccccc12`, the GFP response vs DMSO in experiment [1] is 103% (inactive); in experiment [1] (setting [6]), 104%; in experiment [1] (setting [7]), 102%; in experiment [3], 105% (inactive). Moreover, the GFP response relative to DMSO in experiment [2] was 113% (inactive); in experiment [2] (setting [8]), 110%; in experiment [2] (setting [9]) it was 115%. In addition, the GFP response, % of DMSO in experiment [4] was 94.5% (inactive); in experiment [5], 104% (inactive); in experiment [5] (setting [6]) it was 105%; in experiment [5] (setting [7]), 101%.

On to `CCCN1CCN(C(=O)c2oc3ccccc3c2NC(=O)COc2ccc(OC)cc2)CC1`, for which the GFP response vs DMSO in experiment [1] is 98.6% (inactive); in experiment [1] (setting [6]), 100%; in experiment [1] (setting [7]) it was 99.8%; in experiment [3], 102% (inactive). Moreover, the GFP response relative to DMSO in experiment [2] was 95.4% (inactive); in experiment [2] (setting [8]), 96%; in experiment [2] (setting [9]), 95.1%. The GFP response, % of DMSO is 98.1% (inactive) in experiment [4], 105% (inactive) in experiment [5], 106% in experiment [5] (setting [6]) and 106% in experiment [5] (setting [7]).

With `O=C(/C=C/c1ccccc1[N+](=O)[O-])c1ccccc1Br`, the GFP response vs DMSO is 92.9% (inactive) in experiment [1], 94.8% in experiment [1] (setting [6]), 89.1% in experiment [1] (setting [7]) and 101% (inactive) in experiment [3]. For the same compound, the GFP response relative to DMSO in experiment [2] is 161% (active); in experiment [2] (setting [8]), 139%; in experiment [2] (setting [9]), 180%. The GFP response, % of DMSO is 104% (inactive) in experiment [4], 90.9% (inactive) in experiment [5], 95.2% in experiment [5] (setting [6]) and 82.8% in experiment [5] (setting [7]).

Take `CN(C)c1ccc(/C=C/c2cc[n+](C)cc2)cc1`: the GFP response vs DMSO was 111% (inactive) in experiment [1], 109% in experiment [1] (setting [6]), 109% in experiment [1] (setting [7]) and 215% (active) in experiment [3]. The figures for the GFP response relative to DMSO in experiment [2], in experiment [2] (setting [8]) and in experiment [2] (setting [9]) were 160% (active), 168% and 159%, respectively. In addition, the GFP response, % of DMSO in experiment [4] is 109% (inactive); in experiment [5], 149% (inactive); in experiment [5] (setting [6]), 129%; in experiment [5] (setting [7]), 134%.

Regarding `Cc1ccc(/C=C2/SC(=S)N(C3CCCCC3)C2=O)o1`, the GFP response vs DMSO was 100% (inactive) in experiment [1], 100% in experiment [1] (setting [6]), 98.6% in experiment [1] (setting [7]) and 126% (inactive) in experiment [3]. Further, the GFP response relative to DMSO was 157% (active) in experiment [2], 145% in experiment [2] (setting [8]) and 161% in experiment [2] (setting [9]). In addition, the GFP response, % of DMSO was 106% (inactive) in experiment [4], 98.8% (inactive) in experiment [5], 101% in experiment [5] (setting [6]) and 89.5% in experiment [5] (setting [7]).

As to `CC(=O)Nc1cccc(Oc2ccc(-c3noc(C)n3)cc2)c1`, the GFP response vs DMSO was 95.8% (inactive) in experiment [1], 93.4% in experiment [1] (setting [6]), 96.3% in experiment [1] (setting [7]) and 107% (inactive) in experiment [3]. Also, the GFP response relative to DMSO was 101% (inactive) in experiment [2], 99.1% in experiment [2] (setting [8]) and 102% in experiment [2] (setting [9]). Also, the GFP response, % of DMSO is 93.6% (inactive) in experiment [4], 97.3% (inactive) in experiment [5], 95.6% in experiment [5] (setting [6]) and 96.8% in experiment [5] (setting [7]).

On to `Cc1ccc(-c2nc3ccccn3c2NC(=O)c2ccco2)cc1`, for which the GFP response vs DMSO in experiment [1] was 94.9% (inactive); in experiment [1] (setting [6]), 96.4%; in experiment [1] (setting [7]), 95%; in experiment [3], 101% (inactive). Moreover, the GFP response relative to DMSO in experiment [2] is 98.9% (inactive); in experiment [2] (setting [8]), 97.5%; in experiment [2] (setting [9]) it was 98.4%. Further, the GFP response, % of DMSO was 98.4% (inactive) in experiment [4], 104% (inactive) in experiment [5], 103% in experiment [5] (setting [6]) and 104% in experiment [5] (setting [7]).

As to `O=C1CC(Sc2ncccn2)C(=O)N1c1ccccc1C(F)(F)F` (configuration not stated), the GFP response vs DMSO was 100% (inactive) in experiment [1], 100% in experiment [1] (setting [6]), 100% in experiment [1] (setting [7]) and 100% (inactive) in experiment [3]. The results for the GFP response relative to DMSO in experiment [2], in experiment [2] (setting [8]) and in experiment [2] (setting [9]) were 98.7% (inactive), 102% and 99.3%, respectively. Also, the GFP response, % of DMSO in experiment [4] was 98.9% (inactive); in experiment [5] it was 96.5% (inactive); in experiment [5] (setting [6]), 96.5%; in experiment [5] (setting [7]) it was 97.7%.

On to `COc1ccccc1C(=O)N1CCN(c2cccc(C(F)(F)F)c2)CC1`, for which the GFP response vs DMSO in experiment [1] was 96.2% (inactive); in experiment [1] (setting [6]), 97.3%; in experiment [1] (setting [7]), 97.4%; in experiment [3], 99.5% (inactive). Besides, the GFP response relative to DMSO in experiment [2] is 95.3% (inactive); in experiment [2] (setting [8]), 96.5%; in experiment [2] (setting [9]), 94.6%. Further, the GFP response, % of DMSO in experiment [4] was 98.9% (inactive); in experiment [5], 99.3% (inactive); in experiment [5] (setting [6]) it was 100%; in experiment [5] (setting [7]) it was 100%.

For `O=C(COC(=O)c1n[nH]c2ccccc12)c1cccc(Br)c1`, the GFP response vs DMSO in experiment [1] is 96.5% (inactive); in experiment [1] (setting [6]), 95.6%; in experiment [1] (setting [7]), 94.8%; in experiment [3], 101% (inactive). Further, the GFP response relative to DMSO in experiment [2] is 101% (inactive); in experiment [2] (setting [8]) it was 101%; in experiment [2] (setting [9]) it was 99.5%. The GFP response, % of DMSO in experiment [4] is 102% (inactive); in experiment [5], 100% (inactive); in experiment [5] (setting [6]), 95.8%; in experiment [5] (setting [7]), 100%.

In the case of `O=C(/C=C/c1ccnc2ccccc12)c1cccs1`, the GFP response vs DMSO in experiment [1] is 101% (inactive); in experiment [1] (setting [6]), 98.8%; in experiment [1] (setting [7]), 99.5%; in experiment [3] it was 126% (inactive). For the same compound, the results for the GFP response relative to DMSO in experiment [2], in experiment [2] (setting [8]) and in experiment [2] (setting [9]) were 172% (active), 156% and 171%, respectively. Moreover, the GFP response, % of DMSO in experiment [4] was 112% (inactive); in experiment [5], 90.7% (inactive); in experiment [5] (setting [6]), 94.6%; in experiment [5] (setting [7]), 84%.

Regarding `O=C1/C(=C\c2ccc(O)c(O)c2)SC(=S)N1Cc1ccccc1`, the GFP response vs DMSO is 100% (inactive) in experiment [1], 99.1% in experiment [1] (setting [6]), 100% in experiment [1] (setting [7]) and 141% (inactive) in experiment [3]. The GFP response relative to DMSO was 116% (inactive) in experiment [2], 117% in experiment [2] (setting [8]) and 116% in experiment [2] (setting [9]). The GFP response, % of DMSO in experiment [4] is 97.2% (inactive); in experiment [5], 113% (inactive); in experiment [5] (setting [6]) it was 119%; in experiment [5] (setting [7]) it was 108%.

Take `Cn1cc([N+](=O)[O-])c(C(=O)Nc2nc(-c3ccc(Cl)cc3)cs2)n1`: the GFP response vs DMSO in experiment [1] is 97.8% (inactive); in experiment [1] (setting [6]), 97%; in experiment [1] (setting [7]) it was 96.5%; in experiment [3], 106% (inactive). Also, the GFP response relative to DMSO in experiment [2] is 102% (inactive); in experiment [2] (setting [8]) it was 97.5%; in experiment [2] (setting [9]), 102%. For the same compound, the GFP response, % of DMSO in experiment [4] is 95.5% (inactive); in experiment [5], 100% (inactive); in experiment [5] (setting [6]) it was 97.6%; in experiment [5] (setting [7]), 99.3%.

As to `Cc1ccc(S(=O)(=O)N2CCCC2C(=O)Oc2ccccc2)cc1` (configuration not stated), the GFP response vs DMSO in experiment [1] is 98.8% (inactive); in experiment [1] (setting [6]), 99.1%; in experiment [1] (setting [7]), 99.5%; in experiment [3], 100% (inactive). For the same compound, the GFP response relative to DMSO in experiment [2] is 99.2% (inactive); in experiment [2] (setting [8]), 99.2%; in experiment [2] (setting [9]) it was 99.3%. Moreover, the GFP response, % of DMSO in experiment [4] is 95.6% (inactive); in experiment [5], 98.3% (inactive); in experiment [5] (setting [6]), 97.2%; in experiment [5] (setting [7]), 97.3%.

For the compound `COc1cccc(OCC(=O)N2CCCc3ccccc32)c1`, the GFP response vs DMSO is 97.8% (inactive) in experiment [1], 97% in experiment [1] (setting [6]), 97.1% in experiment [1] (setting [7]) and 99.3% (inactive) in experiment [3]. Further, the GFP response relative to DMSO in experiment [2] was 101% (inactive); in experiment [2] (setting [8]) it was 105%; in experiment [2] (setting [9]), 102%. The GFP response, % of DMSO was 100% (inactive) in experiment [4], 95.8% (inactive) in experiment [5], 97.6% in experiment [5] (setting [6]) and 94.9% in experiment [5] (setting [7]).

As for `O=C(CN1CCCC1)Nc1cc(C(F)(F)F)cc(C(F)(F)F)c1`, the GFP response vs DMSO was 101% (inactive) in experiment [1], 110% in experiment [1] (setting [6]), 100% in experiment [1] (setting [7]) and 68.3% (inactive) in experiment [3]. Further, the GFP response relative to DMSO in experiment [2] was 98.9% (inactive); in experiment [2] (setting [8]), 102%; in experiment [2] (setting [9]) it was 98.4%. For the same compound, the GFP response, % of DMSO is 102% (inactive) in experiment [4], 98.6% (inactive) in experiment [5], 99.3% in experiment [5] (setting [6]) and 97.1% in experiment [5] (setting [7]).
